According to ChEMBL document CHEMBL3739331, “Synthesis and Bioactivities of Kanamycin B-Derived Cationic Amphiphiles” (J Med Chem, 2015):
≈ marks a conversion by molar mass, not a printed value. Calls of active or inactive are those of the source. The rule behind the calls is not given here.

Key:
Klebsiella pneumoniae = assay: Antibacterial activity against Klebsiella pneumoniae ATCC 27736 by microdilution method; type: functional
How it was run: (§1)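 Broth microdilution MIC against the named bacterial strain, reported in μg/mL; each determination run at least in duplicate.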

[1] = Activity of AAC(3)-4 (unknown origin) assessed as compound acetylation activity by Ellman's method
Bacillus subtilis = assay: Antibacterial activity against Bacillus subtilis 168 by microdilution method; type: functional; details: subsp. subtilis str. 168; how it was run: as §1
Listeria monocytogenes = assay: Antibacterial activity against Listeria monocytogenes ATCC 19115 by microdilution method; type: functional; how it was run: as §1
Staphylococcus aureus [2] = assay: Antibacterial activity against methicillin-resistant Staphylococcus aureus by microdilution method; type: functional
How it was run: (§2)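 Broth microdilution MIC, in μg/mL, against a panel of Gram-positive and Gram-negative strains. Run at least in duplicate.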

Staphylococcus aureus [3] = assay: Antibacterial activity against Staphylococcus aureus ATCC 29213 by microdilution method; type: functional; how it was run: as §1
Staphylococcus aureus [4] = assay: Antibacterial activity against Staphylococcus aureus NRS382 (USA 100) by microdilution method; type: functional; how it was run: as §1
Staphylococcus aureus [5] = assay: Antibacterial activity against Staphylococcus aureus NRS383 (USA 200) by microdilution method; type: functional; how it was run: as §1
Staphylococcus aureus [6] = assay: Antibacterial activity against Staphylococcus aureus NRS385 (USA 300) by microdilution method; type: functional; how it was run: as §2
Staphylococcus aureus [7] = assay: Antibacterial activity against Staphylococcus aureus NRS22 (USA 600) by microdilution method; type: functional; how it was run: as §1
[8] = system: Staphylococcus epidermidis; assay: Antibacterial activity against Staphylococcus epidermidis ATCC 12228 by microdilution method; type: functional; how it was run: as §1
Enterococcus = assay: Antibacterial activity against vancomycin-resistant Enterococcus by microdilution method; type: functional; how it was run: as §2
Acinetobacter baumannii = assay: Antibacterial activity against Acinetobacter baumannii ATCC 19606 by microdilution method; type: functional; how it was run: as §1
Enterobacter cloacae = assay: Antibacterial activity against Enterobacter cloacae ATCC 13047 by microdilution method; type: functional; how it was run: as §1
Escherichia coli = assay: Antibacterial activity against Escherichia coli MC1061 by microdilution method; type: functional; how it was run: as §2
Pseudomonas aeruginosa = assay: Antibacterial activity against Pseudomonas aeruginosa ATCC 27853 by microdilution method; type: functional; how it was run: as §1
Salmonella enterica = assay: Antibacterial activity against Salmonella enterica ATCC 14028 by microdilution method; type: functional; how it was run: as §1
[9] = system: Bacillus subtilis subsp. subtilis str. 168; assay: Activity of Bacillus subtilis 168 APH(2'')-1a assessed as compound phosphorylation activity by Ellman's method
[10] = Activity of AAC(6')-1e/APH(2'')-1a (unknown origin) assessed as compound acetylation activity by Ellman's method
Serratia marcescens = assay: Activity of Serratia marcescens AAC(6')-2d assessed as compound acetylation activity by Ellman's method
[11] = system: Mycobacterium tuberculosis; assay: Activity of Mycobacterium tuberculosis AAC(2')-1c assessed as compound acetylation activity by Ellman's method
[12] = system: Mycobacterium tuberculosis; assay: Activity of Mycobacterium tuberculosis Eis assessed as compound acetylation activity by Ellman's method
Candida albicans [13] = assay: Antifungal activity against azole-resistant Candida albicans ATCC 10231 after 48 hrs by microbroth dilution method; type: functional; details: ATCC 10231, 48 h
How it was run: (§3)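 Yeast MIC by broth microdilution, run in duplicate. The aminoglycoside compounds are read as MIC-0 (complete inhibition). Azoles are read as MIC-2 (50% inhibition).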

Candida albicans [14] = assay: Antifungal activity against azole-resistant Candida albicans ATCC 64124 after 48 hrs by microbroth dilution method; type: functional; details: ATCC 64124, 48 h; how it was run: as §3
Candida albicans [15] = assay: Antifungal activity against azole-susceptible Candida albicans ATCC MYA-2876 after 48 hrs by microbroth dilution method; type: functional; details: ATCC MYA-2876, 48 h; how it was run: as §3
Candida albicans [16] = assay: Antifungal activity against azole-resistant Candida albicans ATCC 90819 after 48 hrs by microbroth dilution method; type: functional; details: ATCC 90819, 48 h; how it was run: as §3
Candida albicans [17] = assay: Antifungal activity against azole-susceptible Candida albicans ATCC MYA-2310 after 48 hrs by microbroth dilution method; type: functional; details: ATCC MYA-2310, 48 h; how it was run: as §3
Candida albicans [18] = assay: Antifungal activity against azole-resistant Candida albicans MYA-1237 after 48 hrs by microbroth dilution method; type: functional; details: MYA-1237, 48 h; how it was run: as §3
Candida albicans [19] = assay: Antifungal activity against azole-resistant Candida albicans MYA-1003 after 48 hrs by microbroth dilution method; type: functional; details: MYA-1003, 48 h; how it was run: as §3
Aspergillus nidulans = assay: Antifungal activity against Aspergillus nidulans ATCC 38163 after 48 hrs by microbroth dilution method; type: functional; details: ATCC 38163, 48 h
How it was run: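 Filamentous fungus MIC by broth microdilution, run in duplicate. All compounds are read as MIC-0 (complete inhibition).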

Candida albicans [20] = assay: Antifungal activity against azole-resistant Candida albicans ATCC 64124 at sub-MIC measured over 24 hrs by time-kill assay; type: functional, organism-based
How it was run: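 Time-kill assay on C. albicans ATCC 64124 cultures exposed to test compound at 1/2 MIC, MIC and higher concentrations. Amphotericin B at 1 μg/mL and a no-drug culture serve as controls. CFU are counted at intervals over 24 h.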

[21] = Hemolytic activity against mouse RBC at 100 to 500 ug/ml after 60 mins; type: ADME, cell-based; details: erythrocyte, 1 h

Compound | MIC (Klebsiella pneumoniae) [µg/mL] | Activity [1] | MIC (Bacillus subtilis) [µg/mL] | MIC (Listeria monocytogenes) [µg/mL] | MIC (Staphylococcus aureus [2]) [µg/mL] | MIC (Staphylococcus aureus [3]) [µg/mL] | MIC (Staphylococcus aureus [4]) [µg/mL] | MIC (Staphylococcus aureus [5]) [µg/mL] | MIC (Staphylococcus aureus [6]) [µg/mL] | MIC (Staphylococcus aureus [7]) [µg/mL] | MIC [8] [µg/mL] | MIC (Enterococcus) [µg/mL] | MIC (Acinetobacter baumannii) [µg/mL] | MIC (Enterobacter cloacae) [µg/mL] | MIC (Escherichia coli) [µg/mL] | MIC (Pseudomonas aeruginosa) [µg/mL] | MIC (Salmonella enterica) [µg/mL] | Activity [9] | Activity [10] | Activity (Serratia marcescens) | other results
CCCCCCCCCCCCS(=O)(=O)C[C@@H]1O[C@@H](O[C@@H]2[C@@H](O)[C@H](O[C@@H]3O[C@@H](CN)[C@H](O)[C@@H](O)[C@@H]3N)[C@@H](N)C[C@H]2N)[C@@H](O)[C@H](N)[C@H]1O (stereo in doubt) | 128 (≈ 183 µM) | inactive | > 128 | 4 (≈ 5.72 µM) | 64 (≈ 91.4 µM) | 128 (≈ 183 µM) | 64 (≈ 91.4 µM) | 32 (≈ 45.7 µM) | 64 (≈ 91.4 µM) | 32 (≈ 45.7 µM) | > 128 | 32 (≈ 45.7 µM) | 128 (≈ 183 µM) | > 128 | > 128 | 16 (≈ 22.9 µM) | 64 (≈ 91.4 µM) | inactive | inactive | inactive | Activity [11]: inactive; Activity [12]: inactive; MIC (Candida albicans [13]): 31.2 µg/mL (≈ 44.6 µM); MIC (Candida albicans [14]): 31.2 µg/mL (≈ 44.6 µM); MIC (Candida albicans [15]): 31.2 µg/mL (≈ 44.6 µM); MIC (Candida albicans [16]): 62.5 µg/mL (≈ 89.3 µM); MIC (Candida albicans [17]): 62.5 µg/mL (≈ 89.3 µM); MIC (Candida albicans [18]): 62.5 µg/mL (≈ 89.3 µM); MIC (Candida albicans [19]): 62.5 µg/mL (≈ 89.3 µM); MIC (Aspergillus nidulans): 3.9 µg/mL (≈ 5.57 µM)
CCCCCCCCCCCCCCS(=O)(=O)C[C@@H]1O[C@@H](O[C@@H]2[C@@H](O)[C@H](O[C@@H]3O[C@@H](CN)[C@H](O)[C@@H](O)[C@@H]3N)[C@@H](N)C[C@H]2N)[C@@H](O)[C@H](N)[C@H]1O (stereo in doubt) | > 128 | inactive | > 128 | 2 (≈ 2.75 µM) | 128 (≈ 176 µM) | 128 (≈ 176 µM) | 64 (≈ 87.9 µM) | 128 (≈ 176 µM) | 128 (≈ 176 µM) | 64 (≈ 87.9 µM) | > 128 | 32 (≈ 44 µM) | > 128 | > 128 | > 128 | 32 (≈ 44 µM) | 128 (≈ 176 µM) | inactive | inactive | inactive | Activity [11]: inactive; Activity [12]: inactive; MIC (Candida albicans [13]): 3.9 µg/mL (≈ 5.36 µM); MIC (Candida albicans [14]): 3.9 µg/mL (≈ 5.36 µM); MIC (Candida albicans [15]): 3.9 µg/mL (≈ 5.36 µM); MIC (Candida albicans [16]): 7.8 µg/mL (≈ 10.7 µM); MIC (Candida albicans [17]): 7.8 µg/mL (≈ 10.7 µM); MIC (Candida albicans [18]): 7.8 µg/mL (≈ 10.7 µM); MIC (Candida albicans [19]): 7.8 µg/mL (≈ 10.7 µM); MIC (Aspergillus nidulans): 1.95 µg/mL (≈ 2.68 µM)
C[C@@H]1[C@H](O)[C@@H](C)/C=C/C=C/C=C/C=C/C=C/C=C/C=C/[C@H](O[C@@H]2O[C@H](C)[C@@H](O)[C@H](N)[C@@H]2O)C[C@@H]2O[C@](O)(C[C@@H](O)C[C@@H](O)[C@H](O)CC[C@@H](O)C[C@@H](O)CC(=O)O[C@H]1C)C[C@H](O)[C@H]2C(=O)O [AMPHOTERICIN B] | – | – | – | – | – | – | – | – | – | – | – | – | – | – | – | – | – | – | – | – | Activity (Candida albicans [20]): Active; Activity [21]: Toxic
